Compound activity from PubChem BioAssay.
PAFAH2 inh – inhibitors of human PAFAH2. 340,000 tested, 0.99% active. Q99487. recombinant PAFAH2, FP-rhodamine activity probe, fluorescence polarization. inhibition, % at 3.39 µM;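 active means inhibition above the mean over all tested compounds plus 3 SD, cut at about 30% in these data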;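 further: inhibitors block probe labeling of enzyme so polarization drops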
PREPL inhibitor – human PREPL enzyme inhibition | 320,000 tested, 0.68% active | Q4J6C6 | inhibition, % at 5.96 µM | recombinant PREPL, fluorescence polarization activity-based probe
PAFAH1B2 FP inh – blocks human PAF acetylhydrolase 1b catalytic subunit 2 | P68402 | recombinant PAFAH1B2, FP-rhodamine activity probe, fluorescence polarization | inhibition, % at 3.39 µM | 340,000 tested, 1.2% active;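 active means inhibition above the mean of all tested compounds plus 3 SD, cut at about 24% in these data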
Target sequence (P68402 whole entry, looked up): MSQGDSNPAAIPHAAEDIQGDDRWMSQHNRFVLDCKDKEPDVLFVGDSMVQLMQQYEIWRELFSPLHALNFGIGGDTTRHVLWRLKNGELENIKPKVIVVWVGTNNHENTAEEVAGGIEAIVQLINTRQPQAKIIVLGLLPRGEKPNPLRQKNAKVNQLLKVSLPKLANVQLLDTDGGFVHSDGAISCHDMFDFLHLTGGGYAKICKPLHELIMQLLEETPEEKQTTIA
PAFAH1B3 FP inh – inhibitors of human PAFAH1B3. Q15102. recombinant PAFAH1B3, FP-rhodamine probe, fluorescence polarization. inhibition, % at 3.39 µM. 340,000 tested, 0.28% active;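 active means inhibition above the screen-wide average of all tested compounds plus 3 SD, cut at about 25% in these data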
Target sequence (Q15102 whole entry, looked up): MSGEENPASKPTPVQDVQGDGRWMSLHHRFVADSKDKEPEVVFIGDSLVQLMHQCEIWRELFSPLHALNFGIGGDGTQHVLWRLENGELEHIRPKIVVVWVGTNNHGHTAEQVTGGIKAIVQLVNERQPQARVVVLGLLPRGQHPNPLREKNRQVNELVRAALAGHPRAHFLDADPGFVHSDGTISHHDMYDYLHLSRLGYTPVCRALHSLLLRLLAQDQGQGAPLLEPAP
Apaf1 inhib – inhibitors of human Apaf-1 apoptosome. O14727. reconstituted apoptosome caspase-3 activity, DEVD-Rh110 fluorescence. inhibition, % at 20 µM. 330,000 tested, 0.71% active. AID 489030; active means inhibition of at least 40% at 20 µM
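Material: reconstituted apoptosome with Apaf-1, cytochrome c, caspase-9, procaspase-3, dATP; medium: pH 7.5 Hepes buffer with CHAPS, BSA, DTT; also added: cytochrome c and DEVD-Rh110 substrate; timing: 30 min plus 50 min, RT; signal: Rh110 fluorescence intensity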
pPAFAH inh – inhibitors of human plasma PAF acetylhydrolase (pPAFAH); recombinant pPAFAH, FP-rhodamine probe fluorescence polarization; inhibition, % at 3.39 µM; 330,000 tested, 1.5% active; AID 463082;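 active means inhibition above the mean inhibition across the screen plus 3 SD, cut at about 25% in these data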;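 further: inhibitors block binding of the rhodamine activity-based probe so polarization drops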
PREPL inh cf – confirmation of human PREPL enzyme inhibitors | recombinant PREPL, fluorescence polarization activity probe | 2,000 tested, 67% active | AID 2803 | shares compounds with PREPL inhibitor | inhibition, % at 5.96 µM
Large screens that a line does not name were inactive (follow-up assays come after a bar, where shown). In the library only some 3.5% were active in any assay of this set; here they are far more common. Unless noted, no stated cut-off is given here; in the data, active means inhibition above about 43%; inactive means the rest.

COC(=O)C1=C(c2cccc(OCc3ccccc3)c2)C[C@@H]2CC[C@H]1N2C(=O)NCCCOC(C)C	PREPL inhibitor 45.9 | PREPL inh cf inactive
O=C1NC(=O)N(c2ccc(F)cc2)C(=O)/C1=C/c1ccc(N2CCOCC2)cc1	none
COc1ccc(CN2C(=O)NC(=O)/C(=C\c3ccco3)C2=O)cc1	none
O=C(Oc1ccc([N+](=O)[O-])cc1)N1CCC(N2CCCCC2)CC1	pPAFAH inh 34.4
CCC(=NCCc1c[nH]c2ccccc12)c1c(O)n(-c2ccc(C)cc2)c(=O)[nH]c1=O	PREPL inhibitor 44.4 | PREPL inh cf 46.1
CCC(C)n1c(O)c(C=NCc2cccnc2)c(=O)[nH]c1=S (configuration not stated)	none
O=S(=O)(c1ccc(F)cc1)N1CCCC1c1cccnc1 (configuration not stated)	none
O=c1[nH]c(=S)n(Cc2ccc(F)cc2)c(O)c1C=NCc1cccnc1	PAFAH1B2 FP inh 28
COc1cc(/C=C2/C(=O)NC(=O)N(c3ccccc3)C2=O)ccc1O	none
CC(C)n1c(=O)c(C=Nc2ccc(F)cc2)c(O)n(Cc2ccco2)c1=O	none
CCCC(C)n1[nH]c(=O)c2c1NC(=O)CSC2c1ccc(OC)cc1 (configuration not stated)	pPAFAH inh 28.3
CC(C)Oc1ccc(CC2(CCc3ccncc3)C(=O)NC(=O)NC2=O)cc1	none
O=C1CC(=O)N(c2cccc(C(F)(F)F)c2)C(=O)N1	none (no result: Apaf1 inhib)
O=C(C1c2ccccc2C(=O)N2CCc3ccccc3C12)N1CCC2(CC1)OCCO2 (configuration not stated)	none
O=C1NC(=O)N(Cc2ccc(F)cc2)C(=O)/C1=C\c1ccc(N2CCCC2)cc1	pPAFAH inh 26
CC(=NCCN1CCOCC1)c1c(O)n(Cc2ccccc2)c(=O)[nH]c1=O	none
O=C(N/N=C/c1c(O)n(Cc2ccccc2)c(=O)[nH]c1=O)c1ccccc1O	PAFAH2 inh 47, PAFAH1B2 FP inh 34, PAFAH1B3 FP inh 33
CC(=NCCc1c[nH]c2ccccc12)c1c(O)n(Cc2ccccc2)c(=O)[nH]c1=O	PREPL inhibitor 43.3 | PREPL inh cf inactive
COc1ccc(CCN)cc1O	none
COc1ccc2c(c1)c(C(=O)CN1CCC3(CC1)OCCO3)c(C)n2Cc1ccccc1	PREPL inhibitor 58.0 | PREPL inh cf 49.3
COc1ccc(CC2c3cc(OC)c(OC)cc3CCN2C)cc1O (configuration not stated)	none
Cc1ccccc1OCCN=Cc1c(O)n(C)c(=O)n(C)c1=O	none
Cc1cc(C)cc(N2C(=O)NC(=O)/C(=C\c3cccn3-c3ccc(Cl)cc3)C2=O)c1	PAFAH2 inh 39.4, PAFAH1B2 FP inh 43.5
COc1ccccc1OP(=O)(Nc1cccnc1)Oc1ccccc1OC	none
COc1ccc(-c2cc(=O)oc3c(C)c(OC(C)C(=O)N4C[C@H]5C[C@@H](C4)c4cccc(=O)n4C5)ccc23)cc1 (some centres not stated)	none
O=C(C1CCCN(c2nnc(-n3cccc3)s2)C1)N1CCC2(CC1)OCCO2 (configuration not stated)	none
COC(=O)C1=C(c2ccc(OC(F)(F)F)cc2)C[C@@H]2CC[C@H]1N2C(=O)NCCc1ccccc1	pPAFAH inh 30
Nc1ccc2cc(Br)ccc2c1	PAFAH1B2 FP inh 54.2
CCOc1cccc(OCC)c2c(C)[n+](CC3CCCO3)c(C)c1-2 (configuration not stated)	PAFAH2 inh 32
Oc1ccc(Cl)c(Cl)c1Cl	none
COc1cccc(N2C(=O)NC(=O)/C(=C/c3ccc([N+](=O)[O-])s3)C2=O)c1	PAFAH2 inh 49, PAFAH1B2 FP inh 33, PAFAH1B3 FP inh 46, pPAFAH inh 33
O=C(CCNC(=O)N1C[C@H]2C[C@@H](C1)c1cccc(=O)n1C2)Nc1cccc(Cl)c1	none
CCCCn1c(C)c(C(=O)O)c2cc(OC)c3ccccc3c21	none
CC(C)[C@@]1(NC(=O)[C@@H]2C[C@@H]3c4cccc5[nH]cc(c45)C[C@H]3N(C)C2)O[C@@]2(O)[C@@H]3CCCN3C(=O)[C@H](Cc3ccccc3)N2C1=O	none
COc1ccc(CCNCC2CCCO2)cc1 (configuration not stated)	none
CC(C)Cc1[nH]c(=O)c(C#N)c2c1CCC2	PREPL inhibitor 75.0 | PREPL inh cf 66.4
O=[N+]([O-])c1ccc(-[n+]2c(-c3ccccc3)cc(-c3ccccc3)cc2-c2ccccc2)cc1	PREPL inhibitor 43.4 | PREPL inh cf inactive
CC(=O)Nc1ccc(OC(=O)N2CCCCC2)cc1	none
CCOc1ccc(-n2c(-c3cccs3)nc3ccccc3c2=O)cc1	none
O=C1NS(=O)c2cc([N+](=O)[O-])cc([N+](=O)[O-])c21 (configuration not stated)	none
O=[N+]([O-])/C=C/c1c(Cl)cccc1Cl	none (no result: PREPL inhibitor, Apaf1 inhib, pPAFAH inh)
CC1=NCCc2c1[nH]c1cc(O)ccc21	PREPL inhibitor 51.0 | PREPL inh cf inactive
Cc1ccc(N2C(=O)/C(=C/c3ccc(CN(CCC#N)S(C)(=O)=O)o3)C(=O)NC2=S)cc1	PAFAH2 inh 33.1, pPAFAH inh 27.7
CCOc1cc(/C=C2/C(=O)NC(=O)N(c3ccc(CC)cc3)C2=O)ccc1OC(=O)c1cccs1	PREPL inhibitor 48.1 | PREPL inh cf 51.6
ClC1=CCC2CN(CCN3CCCCC3)CC2C1 (configuration not stated)	none
COC(=O)C1=C(c2ccc(C(C)=O)cc2)C[C@@H]2CC[C@H]1N2C(=O)NCc1ccc(C(F)(F)F)cc1	PAFAH1B2 FP inh 35
CCOC(=O)C1CCCN(c2ccc([N+](=O)[O-])c3nonc23)C1 (configuration not stated)	PAFAH2 inh 46, PAFAH1B2 FP inh 50, PAFAH1B3 FP inh 39 (no result: PREPL inhibitor, Apaf1 inhib, pPAFAH inh)
CN1CCN(c2ccc([N+](=O)[O-])c(NCC3CCCO3)c2)CC1 (configuration not stated)	none
COc1ccc2[nH]cc(C3=CCNCC3)c2c1	PREPL inhibitor 51 (no result: PAFAH2 inh, PAFAH1B2 FP inh, PAFAH1B3 FP inh)
O=C(O)C(Cc1cnc[nH]1)NS(=O)(=O)c1ccc(Br)cc1 (configuration not stated)	none
COc1cc2c(cc1OC)-c1c3c(cc4c1[C@@H](C2)N(C)CC4)OCO3	Apaf1 inhib 97.5
COc1ccc2c3c([nH]c2c1)C(C)=NCC3	PREPL inhibitor 71.3 | PREPL inh cf inactive
CN(C)CCN(C(=O)COc1ccc(Cl)cc1)c1nc2cc3c(cc2s1)OCO3	none
COc1ccc(C=C2C(=O)NC(=S)NC2=O)cc1OC	none (no result: PREPL inhibitor, Apaf1 inhib, pPAFAH inh)
